Measurements from ChEMBL document CHEMBL1154674, “Synthesis and evaluation of three 18F-labeled aminophenylbenzothiazoles as amyloid imaging agents” (J Med Chem, 2009).

Target: Amyloid-beta precursor protein (Homo sapiens, UniProt P05067)
Assay: Displacement of [125I]IMPY from beta-amyloid plaques in Alzheimer's disease patient brain homogenate
Type: tissue-based
Method in brief: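 Test compound was added at 10^-5–10^-10 M, serially diluted in PBS containing 0.1% BSA. Nonspecific binding was defined with 600 nM unlabeled IMPY. Incubation was 37 °C for 2 h, followed by GF/B vacuum filtration, PBS washes and γ counting. Ki came from nonlinear regression.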

Chain of Amyloid-beta precursor protein (P05067 whole entry): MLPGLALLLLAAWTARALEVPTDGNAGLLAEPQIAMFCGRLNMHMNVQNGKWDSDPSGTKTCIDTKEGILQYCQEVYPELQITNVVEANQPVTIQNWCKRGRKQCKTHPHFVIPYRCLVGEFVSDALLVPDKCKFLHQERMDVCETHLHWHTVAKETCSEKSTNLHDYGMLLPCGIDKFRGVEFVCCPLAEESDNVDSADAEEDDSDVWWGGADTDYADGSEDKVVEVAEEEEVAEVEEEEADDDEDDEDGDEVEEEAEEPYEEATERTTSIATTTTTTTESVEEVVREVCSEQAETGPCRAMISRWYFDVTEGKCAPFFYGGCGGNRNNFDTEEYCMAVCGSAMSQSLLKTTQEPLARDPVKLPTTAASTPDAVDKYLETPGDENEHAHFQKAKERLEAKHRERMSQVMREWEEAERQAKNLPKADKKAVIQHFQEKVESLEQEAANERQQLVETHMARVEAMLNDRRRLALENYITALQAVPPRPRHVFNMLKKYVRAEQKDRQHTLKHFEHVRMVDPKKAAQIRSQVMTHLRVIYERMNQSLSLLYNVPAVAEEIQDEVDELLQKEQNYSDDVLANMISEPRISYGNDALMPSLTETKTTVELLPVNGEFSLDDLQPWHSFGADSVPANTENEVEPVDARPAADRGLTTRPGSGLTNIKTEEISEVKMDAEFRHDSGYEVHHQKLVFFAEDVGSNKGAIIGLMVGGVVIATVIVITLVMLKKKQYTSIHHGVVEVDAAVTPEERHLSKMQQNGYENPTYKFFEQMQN

CN(C)c1ccc2nc(-c3ccc(F)cc3)sc2c1
Ki: 3.8 nM
